Assay results as given in ChEMBL document CHEMBL4304743, “Discovery of ( E)- N1-(3-Fluorophenyl)- N3-(3-(2-(pyridin-2-yl)vinyl)-1 H-indazol-6-yl)malonamide (CHMFL-KIT-033) as a Novel c-KIT T670I Mutant Selective Kinase Inhibitor for Gastrointestinal Stromal Tumors (GISTs)” (J Med Chem, 2019).
The source made the active and inactive calls. No cut-off for these calls is given here.

Assays:
[1] = Antiproliferative activity in mouse BAF3 cells after 72 hrs by CCK8 assay; assay type: cell-based
Method in brief: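 IL-3-independent BaF3 cells carrying tel-c-KIT constructs, grown in RPMI 1640 with 10% FBS. Cells at 1.5-5 × 10^4 cells/mL mixed directly with serial compound dilutions, 72 h at 37 °C, 5% CO2. CCK-8 read-out at 450 nm, normalized to DMSO; GI50 by curve fitting.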

[2] = target: T1, Mast/stem cell growth factor receptor Kit (Homo sapiens, UniProt P10721); assay: Inhibition of wild type TEL fused c-KIT (unknown origin) transfected in mouse BAF3 cells assessed as growth inhibition after 72 hrs by CCK8 assay; assay type: cell-based; conditions: baf3, 72 h
T1 sequence (P10721 whole entry, the tested form may be a part): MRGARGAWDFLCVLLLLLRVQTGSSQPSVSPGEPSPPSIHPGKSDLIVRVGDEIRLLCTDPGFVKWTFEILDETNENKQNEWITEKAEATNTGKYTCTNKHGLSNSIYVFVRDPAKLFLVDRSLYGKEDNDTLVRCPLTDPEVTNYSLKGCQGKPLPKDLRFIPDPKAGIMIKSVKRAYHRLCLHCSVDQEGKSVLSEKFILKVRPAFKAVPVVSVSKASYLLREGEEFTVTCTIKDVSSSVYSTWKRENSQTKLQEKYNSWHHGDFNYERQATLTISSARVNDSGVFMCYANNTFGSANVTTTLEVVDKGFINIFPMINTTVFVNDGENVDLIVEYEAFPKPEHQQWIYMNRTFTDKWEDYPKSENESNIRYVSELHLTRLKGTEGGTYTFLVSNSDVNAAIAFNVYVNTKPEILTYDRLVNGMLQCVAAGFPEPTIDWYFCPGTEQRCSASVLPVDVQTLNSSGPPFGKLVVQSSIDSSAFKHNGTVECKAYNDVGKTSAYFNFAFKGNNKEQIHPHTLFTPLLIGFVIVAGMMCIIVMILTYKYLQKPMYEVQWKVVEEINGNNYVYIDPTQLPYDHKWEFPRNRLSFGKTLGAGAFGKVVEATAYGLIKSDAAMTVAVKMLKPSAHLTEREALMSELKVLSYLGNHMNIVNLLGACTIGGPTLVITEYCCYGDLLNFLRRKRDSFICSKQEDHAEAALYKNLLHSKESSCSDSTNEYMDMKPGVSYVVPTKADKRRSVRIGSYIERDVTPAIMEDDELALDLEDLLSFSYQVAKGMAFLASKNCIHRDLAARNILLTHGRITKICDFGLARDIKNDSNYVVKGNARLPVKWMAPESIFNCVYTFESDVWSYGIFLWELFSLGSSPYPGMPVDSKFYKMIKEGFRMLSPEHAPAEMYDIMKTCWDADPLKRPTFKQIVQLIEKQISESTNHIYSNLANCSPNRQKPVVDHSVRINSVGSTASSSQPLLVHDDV
Method in brief: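 IL-3 independent BaF3 cells stably expressing tel-c-KIT wt or tel-c-KIT T670I, grown in RPMI 1640 with 10% FBS, 2% L-glutamine, 37 °C, 5% CO2. Suspension cells at 1.5 to 5 × 10^4 cells/mL mixed with serial compound dilutions and incubated 72 h. Viability read by CCK-8 absorbance at 450 nm, normalized to DMSO; GI50 from curve fit. Selectivity is wt GI50 over T670I GI50.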

[3] = tested on: Mast/stem cell growth factor receptor Kit (Homo sapiens), P10721 [V559D,V654A]; assay: Inhibition of TEL fused c-KIT V654A/V559D double mutant (unknown origin) transfected in mouse BAF3 cells assessed as growth inhibition after 72 hrs by CCK8 assay; assay type: cell-based
Chain of Mast/stem cell growth factor receptor Kit (Homo sapiens), P10721 [V559D,V654A] (P10721 whole entry V559D/V654A, the tested form may be a part): as the sequence (P10721 whole entry, the tested form may be a part) above, with V559D, V654A counted along it
Method in brief: (§1)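 Tel-c-KIT-transformed BaF3 lines (IL-3 independent) kept in RPMI 1640 with 10% FBS, 2% L-glutamine and pen/strep. Cells at 1.5 to 5 × 10^4 cells/mL mixed with graded compound and incubated 72 h at 37 °C, 5% CO2. Viability by CCK-8 absorbance at 450 nm, normalized to DMSO. GI50 from dose–response fit.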

[4] = tested on: Mast/stem cell growth factor receptor Kit (Homo sapiens), P10721 [V559D,T670I]; assay: Inhibition of TEL fused c-KIT T670I/V559D double mutant (unknown origin) transfected in mouse BAF3 cells assessed as growth inhibition after 72 hrs by CCK8 assay; assay type: cell-based; method in brief: as §1
Chain of Mast/stem cell growth factor receptor Kit (Homo sapiens), P10721 [V559D,T670I] (P10721 whole entry V559D/T670I, the tested form may be a part): as the sequence (P10721 whole entry, the tested form may be a part) above, with V559D, T670I counted along it

[5] = tested on: Mast/stem cell growth factor receptor Kit (Homo sapiens), P10721 [D816V]; assay: Inhibition of TEL fused c-KIT D816V mutant (unknown origin) transfected in mouse BAF3 cells assessed as growth inhibition after 72 hrs by CCK8 assay; assay type: cell-based; method in brief: as §1
Chain of Mast/stem cell growth factor receptor Kit (Homo sapiens), P10721 [D816V] (P10721 whole entry D816V, the tested form may be a part): as the sequence (P10721 whole entry, the tested form may be a part) above, with D816V counted along it

[6] = target: Mast/stem cell growth factor receptor Kit (Homo sapiens, UniProt P10721, T670I); assay: Inhibition of His-tagged c-KIT T670I mutant (544 to 935 residues) (unknown origin) expressed in baculovirus infected sf9 cells pre-incubated for 60 mins followed by ATP addition and measured after 1 hr by Z-LYTE assay
Chain of Mast/stem cell growth factor receptor Kit (Homo sapiens, UniProt P10721, T670I) (P10721 26-976 T670I limits assumed): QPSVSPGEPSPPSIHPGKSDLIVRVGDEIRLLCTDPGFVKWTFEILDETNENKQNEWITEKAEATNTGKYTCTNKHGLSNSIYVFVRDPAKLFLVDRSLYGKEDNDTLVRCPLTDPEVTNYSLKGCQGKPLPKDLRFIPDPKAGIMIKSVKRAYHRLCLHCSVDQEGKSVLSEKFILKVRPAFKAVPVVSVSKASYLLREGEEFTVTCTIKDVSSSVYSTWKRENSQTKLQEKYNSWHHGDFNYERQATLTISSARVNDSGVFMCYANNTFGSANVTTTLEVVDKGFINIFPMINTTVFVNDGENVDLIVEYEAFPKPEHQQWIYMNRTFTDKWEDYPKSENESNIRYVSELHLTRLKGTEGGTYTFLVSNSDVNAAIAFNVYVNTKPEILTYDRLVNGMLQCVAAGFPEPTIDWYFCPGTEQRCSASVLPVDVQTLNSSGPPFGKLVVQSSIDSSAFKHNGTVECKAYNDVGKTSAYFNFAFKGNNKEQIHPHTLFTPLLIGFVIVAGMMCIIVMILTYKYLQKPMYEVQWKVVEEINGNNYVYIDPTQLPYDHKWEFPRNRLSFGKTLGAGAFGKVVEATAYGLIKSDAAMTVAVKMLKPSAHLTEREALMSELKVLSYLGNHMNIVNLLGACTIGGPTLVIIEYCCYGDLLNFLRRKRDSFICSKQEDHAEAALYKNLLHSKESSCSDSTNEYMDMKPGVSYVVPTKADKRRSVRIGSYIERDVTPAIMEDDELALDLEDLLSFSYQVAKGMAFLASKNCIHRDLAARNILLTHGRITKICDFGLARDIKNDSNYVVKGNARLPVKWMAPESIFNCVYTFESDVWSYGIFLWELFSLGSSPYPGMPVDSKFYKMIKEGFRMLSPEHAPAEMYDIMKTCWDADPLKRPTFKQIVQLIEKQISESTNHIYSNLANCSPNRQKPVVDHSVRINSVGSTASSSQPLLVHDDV

[7] = target: T1, Mast/stem cell growth factor receptor Kit; assay: Inhibition of TEL fused wild type c-KIT (unknown origin) transfected in mouse BaF3 cells assessed as reduction in phosphorylation at Y703 residue after 2 hrs by Western blot analysis; assay type: cell-based
[8] = target: T1, Mast/stem cell growth factor receptor Kit; assay: Inhibition of wild type c-KIT phosphorylation at Y703 residue in human COLO320DM cells after 2 hrs by Western blot analysis; assay type: cell-based
[9] = target: Casein kinase I isoform alpha (Homo sapiens, UniProt P48729); assay: Inhibition of wild-type human partial length CSNK1A1 (M1 to L301 residues) expressed in mammalian expression system after 1 hr by Z-LYTE assay
Chain of Casein kinase I isoform alpha (P48729 whole entry, the tested form may be a part, canonical isoform): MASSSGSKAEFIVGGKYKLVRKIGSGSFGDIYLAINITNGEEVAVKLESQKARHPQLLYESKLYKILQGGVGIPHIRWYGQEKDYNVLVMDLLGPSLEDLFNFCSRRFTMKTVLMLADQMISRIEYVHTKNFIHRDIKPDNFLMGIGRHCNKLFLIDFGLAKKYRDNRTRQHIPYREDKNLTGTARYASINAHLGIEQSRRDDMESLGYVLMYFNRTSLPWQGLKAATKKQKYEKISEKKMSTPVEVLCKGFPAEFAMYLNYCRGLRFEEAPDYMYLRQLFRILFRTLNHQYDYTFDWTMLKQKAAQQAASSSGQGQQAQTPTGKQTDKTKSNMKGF

[10] = target: Platelet-derived growth factor receptor alpha (Homo sapiens, UniProt P16234); assay: Inhibition of wild-type human partial length PDGFRA (V575 to D1002 residues) expressed in mammalian expression system after 1 hr by Z-LYTE assay
Chain of Platelet-derived growth factor receptor alpha (P16234 whole entry, the tested form may be a part): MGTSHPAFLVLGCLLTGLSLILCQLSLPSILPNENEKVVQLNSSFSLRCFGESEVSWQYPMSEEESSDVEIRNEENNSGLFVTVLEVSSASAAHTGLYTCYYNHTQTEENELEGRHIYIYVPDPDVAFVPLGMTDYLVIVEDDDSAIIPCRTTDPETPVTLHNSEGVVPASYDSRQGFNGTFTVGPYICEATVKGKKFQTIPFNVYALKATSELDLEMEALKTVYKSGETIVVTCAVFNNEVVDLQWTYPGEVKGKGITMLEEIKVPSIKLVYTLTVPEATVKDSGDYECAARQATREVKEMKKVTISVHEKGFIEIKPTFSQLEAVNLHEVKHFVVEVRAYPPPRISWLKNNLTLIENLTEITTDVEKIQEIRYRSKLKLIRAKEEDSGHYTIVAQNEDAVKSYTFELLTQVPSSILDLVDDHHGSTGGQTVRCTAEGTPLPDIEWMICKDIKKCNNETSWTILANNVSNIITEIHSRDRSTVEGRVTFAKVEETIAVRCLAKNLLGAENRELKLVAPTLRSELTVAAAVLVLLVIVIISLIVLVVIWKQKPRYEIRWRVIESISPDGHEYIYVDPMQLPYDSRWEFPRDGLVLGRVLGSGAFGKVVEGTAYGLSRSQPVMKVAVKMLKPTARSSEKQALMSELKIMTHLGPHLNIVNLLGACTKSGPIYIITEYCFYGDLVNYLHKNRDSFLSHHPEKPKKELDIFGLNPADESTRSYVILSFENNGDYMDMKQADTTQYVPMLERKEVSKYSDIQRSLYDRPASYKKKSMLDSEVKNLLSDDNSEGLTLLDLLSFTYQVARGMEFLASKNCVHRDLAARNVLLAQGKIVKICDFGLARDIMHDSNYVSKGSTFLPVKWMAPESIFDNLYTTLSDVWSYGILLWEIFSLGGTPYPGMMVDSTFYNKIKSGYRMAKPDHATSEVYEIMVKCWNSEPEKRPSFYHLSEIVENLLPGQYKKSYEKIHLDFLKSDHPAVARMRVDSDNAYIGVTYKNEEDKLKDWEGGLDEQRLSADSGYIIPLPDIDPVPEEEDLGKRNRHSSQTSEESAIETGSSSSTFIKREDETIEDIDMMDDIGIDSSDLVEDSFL

[11] = Antiproliferative activity against human GIST48B cells incubated for 72 hrs by CCK8 assay; assay type: functional
Method in brief: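 Adherent GIST cells seeded at 1.5-5 × 10^4 cells/mL and left overnight at 37 °C, 5% CO2. Medium then replaced with medium holding serial compound dilutions; 72 h incubation. Viability by CCK-8, absorbance at 450 nm, normalized to DMSO control; GI50 from dose-response fit.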

[12] = tested on: Mast/stem cell growth factor receptor Kit (Homo sapiens), P10721 [UNDEFINED MUTATION]; assay: Inhibition of c-KIT 560 to 578 deletion mutant in human GISTT1 cells assessed as reduction in c-KIT autophosphorylation at Y719 residue at 0.1 uM to 3 uM after 1 hr by Western blot analysis; assay type: cell-based
Chain of Mast/stem cell growth factor receptor Kit (Homo sapiens), P10721 [UNDEFINED MUTATION] (P10721 whole entry, looked up, stated change not applied): as the sequence (P10721 whole entry, the tested form may be a part) above
Method in brief: (§2)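 Serial compound dilutions applied for 1 h to GIST-T1, GIST-T1-T670I (CRISPR/Cas9 T670I knock-in, clone confirmed by Sanger sequencing) or GIST-5R cells in DMEM with 10% FBS. Cells then lysed and phospho-proteins detected by standard Western blotting.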

[13] = tested on: Mast/stem cell growth factor receptor Kit (Homo sapiens), P10721 [UNDEFINED MUTATION]; assay: Inhibition of c-KIT 560 to 578 deletion/T670I double mutant in human GISTT1 cells assessed as reduction in S6 phosphorylation at S235/S236 residue at 0.1 uM to 3 uM after 1 hr by Western blot analysis; assay type: cell-based; method in brief: as §2
GISTT1 = assay: Induction of cell cycle arrest in human GISTT1 cells harboring 560 to 578 deletion/T670I double mutant after 24 hrs; assay type: functional, cell-based
[14] = Cmax in Sprague-Dawley rat at 10 mg/kg, po measured after 5 to 720 mins by LC-tandem mass spectrometry analysis; assay type: ADME, organism-based; design: dose 10 mg/kg, route oral; conditions: in vivo
Method in brief: (§3)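 Male Sprague-Dawley rats (190-210 g), fasted 12 h, randomized into two groups: 1 mg/kg i.v. or 10 mg/kg p.o., both formulated in 10% DMSO/90% of 5% glucose water. Blood sampled at 2-720 min (i.v.) or 5-720 min (p.o.). Plasma protein-precipitated with methanol, caffeine internal standard, LC-MS/MS. Noncompartmental analysis; triplicate, ±SD.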

[15] = Half-life in mouse at 1 mg/kg, iv measured after 2 to 720 mins by LC-tandem mass spectrometry analysis; assay type: ADME, organism-based; conditions: in vivo
Method in brief: (§4)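 Mice dosed 1 mg/kg i.v. or 10 mg/kg p.o.; plasma drug levels by LC-MS/MS, parameters by noncompartmental analysis; values not from triplicate testing.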

[16] = Apparent clearance in mouse at 10 mg/kg, po measured after 5 to 720 mins by LC-tandem mass spectrometry analysis; assay type: ADME, organism-based; conditions: in vivo, read-out: CL(app) (converted); method in brief: as §4
[17] = Cmax in Sprague-Dawley rat at 1 mg/kg, iv measured after 2 to 720 mins by LC-tandem mass spectrometry analysis; assay type: ADME, organism-based; design: dose 1 mg/kg, route intravenous; conditions: in vivo; method in brief: as §3
[18] = Drug level in plasma of nude mouse xenograted with human GIST5R cells at 100 mg/kg, po administered as single dose and measured at 4 hrs; assay type: ADME, organism-based; conditions: in vivo
Method in brief: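 GIST-5R xenograft nu/nu mice given a single 100 mg/kg oral dose; plasma drug concentration followed over a time course alongside tumor p-c-KIT, p-ERK and p-AKT.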

## O=C(CC(=O)Nc1ccc2c(/C=C/c3ccccn3)n[nH]c2c1)Nc1cccc(F)c1
[1]
  GI50 at 72 h: 3970 nM
[2]
  GI50: 1150 nM
[3]
  GI50: 265 nM
[4]
  GI50: 122 nM
[5]
  GI50: 3460 nM
[6]
  IC50: 45 nM
[7]
  EC50: > 1000 nM
[8]
  EC50: 1810 nM
[9]
  IC50: > 10000 nM
[10]
  IC50: 7780 nM
[11]
  GI50: > 10000 nM
[12]
  inhibition: Active
[13]
  inhibition: Active
GISTT1
  Activity: Dose-dependent effect
[14]
  Cmax: 97.1 ng/mL
[15]
  half-life: 4.9 h
[16]
  CL/F: 113 mL/min/kg
[17]
  Cmax: 378 ng/mL
[18]
  Drug uptake: Not Active
